{"source": "ChEMBL document CHEMBL5046302", "about": "“Identification and Evaluation of Brominated Carbazoles as a Novel Antibiotic Adjuvant Scaffold in MRSA” (2022)", "format_in_all_cases": "functional", "key": {"Staphylococcus aureus [1]": {"system": "Staphylococcus aureus", "experiment": "Potentiation of ceftazidime induced antibacterial activity against methicillin-resistant Staphylococcus aureus USA100 assessed as fold change in ceftazidime MIC at 25 uM after 18 hrs by CLSI protocol based broth microdilution assay"}, "Staphylococcus aureus [2]": {"system": "Staphylococcus aureus", "experiment": "Potentiation of cefoxitin induced antibacterial activity against methicillin-resistant Staphylococcus aureus COL assessed as fold change in cefoxitin MIC at 25 uM after 18 hrs by CLSI protocol based broth microdilution assay"}, "Staphylococcus aureus [3]": {"system": "Staphylococcus aureus", "experiment": "Potentiation of cefoxitin induced antibacterial activity against methicillin-resistant Staphylococcus aureus ATCC 43300 assessed as cefoxitin MIC at 25 uM after 18 hrs by CLSI protocol based broth microdilution assay"}, "Staphylococcus aureus [4]": {"system": "Staphylococcus aureus", "experiment": "Potentiation of oxacillin induced antibacterial activity against methicillin-resistant Staphylococcus aureus USA100 assessed as oxacillin MIC at 25 uM after 18 hrs by CLSI protocol based broth microdilution assay"}, "Staphylococcus aureus [5]": {"system": "Staphylococcus aureus", "experiment": "Potentiation of oxacillin induced antibacterial activity against methicillin-resistant Staphylococcus aureus assessed as fold decrease in mecA gene expression at 25 uM by RT-qPCR analysis", "outline": "(§1)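 Fold dampening is the relative mRNA level of the gene, normalised to 16S rRNA, in oxacillin-treated cells divided by that in cells cotreated with oxacillin plus carbazole. Carbazole was used at 25 or 50 μM, as given in each line.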"}, "Staphylococcus aureus [6]": {"system": "Staphylococcus aureus", "experiment": "Potentiation of ampicillin induced antibacterial activity against methicillin-resistant Staphylococcus aureus ATCC 43300 assessed as fold change in ampicillin MIC at 25 uM after 18 hrs by CLSI protocol based broth microdilution assay"}, "Staphylococcus aureus [7]": {"system": "Staphylococcus aureus", "experiment": "Potentiation of cefoxitin induced antibacterial activity against methicillin-resistant Staphylococcus aureus ATCC 43300 assessed as fold change in cefoxitin MIC at 25 uM after 18 hrs by CLSI protocol based broth microdilution assay"}, "Staphylococcus aureus [8]": {"system": "Staphylococcus aureus", "experiment": "Potentiation of cefoxitin induced antibacterial activity against methicillin-resistant Staphylococcus aureus USA100 assessed as fold change in cefoxitin MIC at 25 uM after 18 hrs by CLSI protocol based broth microdilution assay"}, "Staphylococcus aureus [9]": {"system": "Staphylococcus aureus", "experiment": "Potentiation of oxacillin induced antibacterial activity against methicillin-resistant Staphylococcus aureus COL assessed as fold change in oxacillin MIC at 25 uM after 18 hrs by CLSI protocol based broth microdilution assay"}, "Staphylococcus aureus [10]": {"system": "Staphylococcus aureus", "experiment": "Potentiation of oxacillin induced antibacterial activity against methicillin-resistant Staphylococcus aureus USA300 harboring stk1 deletion mutant assessed as fold change in oxacillin MIC at 25 uM after 18 hrs by CLSI protocol based broth microdilution assay"}, "Staphylococcus aureus [11]": {"system": "Staphylococcus aureus", "experiment": "Potentiation of ceftazidime induced antibacterial activity against methicillin-resistant Staphylococcus aureus COL assessed as fold change in ceftazidime MIC at 25 uM after 18 hrs by CLSI protocol based broth microdilution assay"}, "Staphylococcus aureus [12]": {"system": "Staphylococcus aureus", "experiment": "Potentiation of methicillin induced antibacterial activity against methicillin-resistant Staphylococcus aureus ATCC 43300 assessed as fold change in methicillin MIC at 25 uM after 18 hrs by CLSI protocol based broth microdilution assay"}, "Staphylococcus aureus [13]": {"system": "Staphylococcus aureus", "experiment": "Potentiation of ampicillin induced antibacterial activity against methicillin-resistant Staphylococcus aureus COL assessed as ampicillin MIC at 25 uM after 18 hrs by CLSI protocol based broth microdilution assay"}, "Staphylococcus aureus [14]": {"system": "Staphylococcus aureus", "experiment": "Potentiation of ampicillin induced antibacterial activity against methicillin-resistant Staphylococcus aureus COL assessed as fold change in ampicillin MIC at 25 uM after 18 hrs by CLSI protocol based broth microdilution assay"}, "Staphylococcus aureus [15]": {"system": "Staphylococcus aureus", "experiment": "Potentiation of oxacillin induced antibacterial activity against methicillin-resistant Staphylococcus aureus ATCC 43300 assessed as oxacillin MIC at 25 uM after 18 hrs by CLSI protocol based broth microdilution assay"}, "Staphylococcus aureus [16]": {"system": "Staphylococcus aureus", "experiment": "Potentiation of methicillin induced antibacterial activity against methicillin-resistant Staphylococcus aureus USA300 assessed as fold change in methicillin MIC at 25 uM after 18 hrs by CLSI protocol based broth microdilution assay"}, "Staphylococcus aureus [17]": {"system": "Staphylococcus aureus", "experiment": "Potentiation of oxacillin induced antibacterial activity against methicillin-resistant Staphylococcus aureus USA300 harboring stk1 deletion mutant co-transfected with a plasmid bearing stk1 assessed as oxacillin MIC at 25 uM after 18 hrs by CLSI protocol based broth microdilution assay"}, "Staphylococcus aureus [18]": {"system": "Staphylococcus aureus", "experiment": "Potentiation of oxacillin induced antibacterial activity against methicillin-resistant Staphylococcus aureus COL assessed as oxacillin MIC at 25 uM after 18 hrs by CLSI protocol based broth microdilution assay"}, "Staphylococcus aureus [19]": {"system": "Staphylococcus aureus", "experiment": "Potentiation of oxacillin induced antibacterial activity against methicillin-resistant Staphylococcus aureus assessed as fold decrease in mecI gene expression at 25 uM by RT-qPCR analysis", "outline": "as §1"}, "Staphylococcus aureus [20]": {"system": "Staphylococcus aureus", "experiment": "Potentiation of ampicillin induced antibacterial activity against methicillin-resistant Staphylococcus aureus ATCC 43300 assessed as ampicillin MIC at 25 uM after 18 hrs by CLSI protocol based broth microdilution assay"}, "Staphylococcus aureus [21]": {"system": "Staphylococcus aureus", "experiment": "Potentiation of methicillin induced antibacterial activity against methicillin-resistant Staphylococcus aureus USA100 assessed as fold change in methicillin MIC at 25 uM after 18 hrs by CLSI protocol based broth microdilution assay"}, "Staphylococcus aureus [22]": {"system": "Staphylococcus aureus", "experiment": "Upregulation of blaZ gene expression in methicillin-resistant Staphylococcus aureus ATCC 43300 at 25 uM by RT-PCR method"}, "Staphylococcus aureus [23]": {"system": "Staphylococcus aureus", "experiment": "Upregulation of blaZ gene expression in methicillin-resistant Staphylococcus aureus USA100 at 25 uM by RT-PCR method"}, "Staphylococcus aureus [24]": {"system": "Staphylococcus aureus", "experiment": "Potentiation of cefoxitin induced antibacterial activity against methicillin-resistant Staphylococcus aureus USA300 assessed as fold change in cefoxitin MIC at 25 uM after 18 hrs by CLSI protocol based broth microdilution assay"}, "Staphylococcus aureus [25]": {"system": "Staphylococcus aureus", "experiment": "Upregulation of mecA gene expression in methicillin-resistant Staphylococcus aureus USA300 at 25 uM by RT-PCR method"}, "Staphylococcus aureus [26]": {"system": "Staphylococcus aureus", "experiment": "Potentiation of oxacillin induced antibacterial activity against methicillin-resistant Staphylococcus aureus assessed as fold decrease in blaI gene expression at 50 uM by RT-qPCR analysis", "outline": "as §1"}, "Staphylococcus aureus [27]": {"system": "Staphylococcus aureus", "experiment": "Upregulation of blaZ gene expression in methicillin-resistant Staphylococcus aureus ATCC 43300 at 50 uM by RT-PCR method"}, "Staphylococcus aureus [28]": {"system": "Staphylococcus aureus", "experiment": "Upregulation of blaZ gene expression in methicillin-resistant Staphylococcus aureus USA100 at 50 uM by RT-PCR method"}, "Staphylococcus aureus [29]": {"system": "Staphylococcus aureus", "experiment": "Upregulation of mecA gene expression in methicillin-resistant Staphylococcus aureus USA300 at 50 uM by RT-PCR method"}, "Staphylococcus aureus [30]": {"system": "Staphylococcus aureus", "experiment": "Potentiation of oxacillin induced antibacterial activity against methicillin-resistant Staphylococcus aureus USA300 harboring stk1 deletion mutant co-transfected with a plasmid bearing stk1 assessed as fold change in oxacillin MIC at 50 uM after 18 hrs by CLSI protocol based broth microdilution assay"}, "Staphylococcus aureus [31]": {"system": "Staphylococcus aureus", "experiment": "Potentiation of oxacillin induced antibacterial activity against methicillin-resistant Staphylococcus aureus assessed as fold decrease in blaZ gene expression at 50 uM by RT-qPCR analysis", "outline": "as §1"}, "Staphylococcus aureus [32]": {"system": "Staphylococcus aureus", "experiment": "Potentiation of oxacillin induced antibacterial activity against methicillin-resistant Staphylococcus aureus USA300 harboring stk1 deletion mutant co-transfected with a plasmid bearing stk1 assessed as oxacillin MIC at 50 uM after 18 hrs by CLSI protocol based broth microdilution assay", "outline": "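Oxacillin MIC by broth microdilution in the USA300 Δstk1 strain complemented with plasmid-borne stk1, with stk1 expression induced. Tested with and without carbazole at 50 μM. Fold change in MIC is taken relative to oxacillin alone.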"}}, "note": "Active and inactive are the calls of the source. No cut-off for these calls is given here."}
{"smiles": "Brc1cccc2[nH]c3ccccc3c12", "values": [{"measurement": "fold change (FC)", "setting": "Staphylococcus aureus [1]", "value": 1}, {"measurement": "fold change (FC)", "setting": "Staphylococcus aureus [2]", "value": 1}, {"measurement": "MIC", "setting": "Staphylococcus aureus [3]", "value": 16, "unit": "µg/mL"}, {"measurement": "MIC", "setting": "Staphylococcus aureus [4]", "value": 16, "unit": "µg/mL"}, {"measurement": "fold change (FC)", "setting": "Staphylococcus aureus [5]", "value": 4}, {"measurement": "fold change (FC)", "setting": "Staphylococcus aureus [6]", "value": 2}, {"measurement": "fold change (FC)", "setting": "Staphylococcus aureus [7]", "value": 4}, {"measurement": "fold change (FC)", "setting": "Staphylococcus aureus [8]", "value": 4}, {"measurement": "fold change (FC)", "setting": "Staphylococcus aureus [9]", "value": 1}, {"measurement": "fold change (FC)", "setting": "Staphylococcus aureus [10]", "value": 1}, {"measurement": "fold change (FC)", "setting": "Staphylococcus aureus [11]", "value": 1}, {"measurement": "fold change (FC)", "setting": "Staphylococcus aureus [12]", "value": 1}, {"measurement": "MIC", "setting": "Staphylococcus aureus [13]", "value": 32, "unit": "µg/mL"}, {"measurement": "fold change (FC)", "setting": "Staphylococcus aureus [14]", "value": 1}, {"measurement": "MIC", "setting": "Staphylococcus aureus [15]", "value": 4, "unit": "µg/mL"}, {"measurement": "fold change (FC)", "setting": "Staphylococcus aureus [16]", "value": 4}, {"measurement": "MIC", "setting": "Staphylococcus aureus [17]", "value": 0.5, "unit": "µg/mL"}, {"measurement": "MIC", "setting": "Staphylococcus aureus [18]", "value": 512, "unit": "µg/mL"}, {"measurement": "fold change (FC)", "setting": "Staphylococcus aureus [19]", "value": 1.28}, {"measurement": "MIC", "setting": "Staphylococcus aureus [20]", "value": 16, "unit": "µg/mL"}, {"measurement": "fold change (FC)", "setting": "Staphylococcus aureus [21]", "value": 16}, {"measurement": "Activity", "setting": "Staphylococcus aureus [22]", "value": "inactive"}, {"measurement": "Activity", "setting": "Staphylococcus aureus [23]", "value": "inactive"}, {"measurement": "fold change (FC)", "setting": "Staphylococcus aureus [24]", "value": 4}, {"measurement": "Activity", "setting": "Staphylococcus aureus [25]", "value": "inactive"}]}
{"smiles": "Brc1cccc2c1[nH]c1ccccc12", "values": [{"measurement": "fold change (FC)", "setting": "Staphylococcus aureus [26]", "value": 1.36}, {"measurement": "Activity", "setting": "Staphylococcus aureus [27]", "value": "inactive"}, {"measurement": "Activity", "setting": "Staphylococcus aureus [28]", "value": "inactive"}, {"measurement": "Activity", "setting": "Staphylococcus aureus [29]", "value": "inactive"}, {"measurement": "fold change (FC)", "setting": "Staphylococcus aureus [30]", "value": 4}, {"measurement": "fold change (FC)", "setting": "Staphylococcus aureus [31]", "value": 3.86}, {"measurement": "MIC", "setting": "Staphylococcus aureus [32]", "value": 1, "unit": "µg/mL"}]}
